Values belong to the molecule of their own block, whether it stands above or below them.
Assays:
[1] = test system: C2C12 cells; experiment: C1-BODIPY-C12 fatty acid uptake inhibition in C2C12 myocytes; type: cell-based; settings: Mus musculus, C2C12, read-out: IC50, inhibition of C1-BODIPY-C12 uptake
Outline: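 C2C12 mouse myoblasts grown in DMEM with 10 % FBS and 2 mM L-glutamine at 37 °C, 5 % CO2. Differentiated for 96 h at 8x10^4 cells/well in DMEM with 10 % horse serum. Uptake of fluorescent C1-BODIPY-C12 read as cell-associated fluorescence at ex/em 485/528 nm across a range of test compound concentrations. IC50 from non-linear dose-response regression; 3 experiments in triplicate, mean ± SE.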

[2] = test system: INS-1E cells; experiment: C1-BODIPY-C12 fatty acid uptake inhibition in INS-1E pancreatic β-cells; type: cell-based; settings: read-out: IC50, inhibition of C1-BODIPY-C12 uptake
Outline: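 INS-1E cells kept in RPMI 1640 with 5 % FBS, 1 mM pyruvate, 50 μM 2-mercaptoethanol and 10 mM HEPES at 37 °C, 5 % CO2. Seeded at 2x10^5 cells/well on collagen and used after 96 h. C1-BODIPY-C12 uptake read as cell-associated fluorescence at 485/528 nm against test compound concentration. IC50 by non-linear dose-response fit; 3 experiments in triplicate, mean ± SE.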

[3] = test system: human adipocytes; experiment: C1-BODIPY-C12 fatty acid uptake inhibition in primary human adipocytes; type: cell-based; settings: read-out: IC50, inhibition of C1-BODIPY-C12 uptake
Outline: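 Primary human preadipocytes seeded at 1.5x10^4 cells/well in alpha-MEM with 10 % FBS. Differentiated for 6 days with 540 μM IBMX plus 1 μM rosiglitazone, then kept without them until lipid droplets appeared. C1-BODIPY-C12 uptake read as cell-associated fluorescence at 485/528 nm across test compound concentrations. IC50 by non-linear dose-response fit; 3 experiments in triplicate.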

[4] = test system: cell lines that are models for intestines, liver, muscle and pancreas; experiment: Fatty acid uptake inhibition, summary over cell lines; type: cell-based; settings: read-out: IC50, inhibition of fatty acid uptake
[5] = test system: HepG2 cells; experiment: C1-BODIPY-C12 uptake in HepG2 cells; type: cell-based
Outline: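 Inhibition kinetics in HepG2 cells using 7 test compound concentrations (1.25–15 μM) and 4 C1-BODIPY-C12 concentrations (2.5–10 μM). The plate reader's injectors dispensed compound, then added substrate at timed intervals. Initial uptake rates measured over 90 s by fluorescence. Best-fit inhibition model chosen by enzyme-kinetics analysis; points are mean with SD.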

[6] = test system: HepG2 cells; experiment: Uptake of BODIPY FL-C16 and BODIPY FL-C5 in HepG2 cells; type: cell-based
[7] = test system: Caco-2 cells; experiment: Uptake of BODIPY FL-C16 and BODIPY FL-C5 in Caco-2 cells; type: cell-based, human
[8] = test system: HepG2 cells; experiment: Palmitate-induced lipid accumulation; type: cell-based; settings: 50 μM compound, each concentration of PA (0-500 μM), 24 hrs
[9] = test system: primary mouse hepatocytes; experiment: Palmitate-induced lipid accumulation; type: cell-based, mice; settings: 50 μM compound, each concentration of PA (0-500 μM)
Outline: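 Hepatocytes isolated from 10–12-week 129S1/SvImJ mice and plated on collagen at 1.5x10^4 cells/well in DMEM with FBS, glucagon, hydrocortisone, EGF and insulin. Treated after 4–5 h of attachment with BSA-conjugated palmitate (0–500 μM, 2.5:1) with or without test compound (0–50 μM). Lipid measured by 30 μM Nile Red, 30 min at 37 °C, 485/590 nm. AFU per 10^6 cells; 3 experiments in triplicate.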

[10] = test system: INS-1E cells; experiment: Palmitate-induced lipid accumulation; type: cell-based; settings: 50 μM compound, each concentration of PA (0-500 μM), 24 hrs
Outline: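 INS-1E cells, 96 h after plating, treated for 24 h with BSA-conjugated palmitate (0–500 μM, 2.5:1 PA:BSA) with or without test compound (0–50 μM). Stained with 30 μM Nile Red for 30 min at 37 °C and read at ex/em 485/590 nm. Results as AFU per 10^6 cells; 3 experiments in triplicate.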

[11] = test system: HepG2 cells; experiment: Nuclear integrity; type: cell-based; settings: PA 0-500 μM, Grassofermata 0-50 μM
[12] = test system: primary mouse hepatocytes; experiment: Nuclear integrity; type: cell-based, mice; settings: primary murine hepatocytes; PA 0-500 μM, Grassofermata 0-50 μM
[13] = test system: INS-1E cells; experiment: Nuclear integrity; type: cell-based; settings: PA 0-500 μM, Grassofermata 0-50 μM
[14] = test system: C57BL/6 male mice; experiment: Inhibition of 13C-oleate absorption in mice; type: in vivo; settings: single oral dose 300 mg/kg, 6 hrs post-label administration
Outline: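 Male C57BL/6 mice, 12 per group, fasted 12 h and given tyloxapol 500 mg/kg i.p. Gavaged with test compound 300 mg/kg in flaxseed oil or with oil alone. After 1 h, received flaxseed oil containing 500 mg/kg 13C-oleate. Plasma collected at 0.5, 2 and 6 h, Folch-extracted with nonadecanoic acid as internal standard. GC-MS in SIM mode, m/z 296 (12C) and 314 (13C oleate methyl ester). Mean ± SE of 10–12 mice.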

[15] = Grassofermata level in mouse plasma; type: in vivo, mice; settings: male, C57BL/6, mouse, oral, 300 mg/kg
Outline: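 Male C57BL/6 mice, 10 weeks old, in groups of 12, fasted 12 h and given tyloxapol 500 mg/kg i.p. They then received test compound 300 mg/kg in flaxseed oil by gavage, followed 1 h later by a 13C-oleate bolus. Plasma (EDTA) taken 0.5, 2 and 6 h after oleate. Plasma mixed with acetonitrile containing an analogue internal standard, acidified with TFA and centrifuged. Analysed by LC-MS/MS (C18, 457.1→411.1) against a 0.09–3.3 ng/μl standard curve.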

[16] = test system: Caco-2 cells; settings: 100 μM; cited from earlier work
[17] = test system: HsFATP2; settings: 80 μM; yeast expressing HsFATP2; cited from earlier work

IC50 [1]: 10.6 µM
IC50 [2]: 8.3 µM
IC50 [3]: 58.2 µM
IC50 [4]: 8 to 11 µM
IC50 ([6]; Homo sapiens, HepG2, read-out: IC50, inhibition of BODIPY FL-C16 uptake): 17.3 ± 2.5 µM
IC50 ([7]; Homo sapiens, Caco-2, read-out: IC50, inhibition of BODIPY FL-C16 uptake): 13.5 ± 1.1 µM
concentration at 0.5 h [15]: 2100 ± 600 ng/mL
concentration at 2 h [15]: 3400 ± 700 ng/mL
concentration at 6 h [15]: 2900 ± 700 ng/mL
SMILES: O=c1cc(-c2ccc([N+](=O)[O-])cc2)[nH]c2c(-c3ccc(Cl)cc3)c(Cc3ccccc3)nn12 [Grassofermata, 2-benzyl-3-(4-chlorophenyl)-5-(4-nitrophenyl)pyrazolo[1,5-a]pyrimidin-7(4H)-one]
mechanism of inhibition of C1-BODIPY-C12 uptake ([5]; HepG2, Grassofermata 1.25-15 μM, C1-BODIPY-C12 2.5-10 μM): non-competitive mechanism of inhibition
effect on transport of BODIPY FL-C5 ([6]; HepG2, medium chain FA analog): did not affect
effect on transport of BODIPY FL-C5 ([7]; Caco-2, medium chain FA analog): did not affect
accumulation of lipid (Nile Red) [8]: significantly reduced
accumulation of lipid (Nile Red) [9]: significantly reduced
accumulation of lipid (Nile Red) [10]: significantly reduced
DAPI staining (nuclear integrity) [11]: reduced DAPI staining of cells in a dose dependent manner
DAPI staining (nuclear integrity) [12]: reduced DAPI staining of cells in a dose dependent manner
DAPI staining (nuclear integrity) [13]: reduced DAPI staining of cells in a dose dependent manner
reduction of the levels of labeled oleate in plasma [14]: 37%

SMILES: CCCCCCCCCCC[C@@H](C[C@@H]1OC(=O)[C@H]1CCCCCC)OC(=O)[C@H](CC(C)C)NC=O [Orlistat, reference compound]
effect on C1-BODIPY-C12 uptake ([5]; standard FA transport assay, cell line not stated for Orlistat): no effect

SMILES: CN(C)CCCN1c2ccccc2Sc2ccc(Cl)cc21 [chlorpromazine]
inhibition of FA uptake [16]: 30–50%
inhibition of C1-BODIPY-C12 uptake [17]: intermediate levels of inhibition

SMILES: CN1CCN(C2=Nc3cc(Cl)ccc3Nc3ccccc32)CC1 [clozapine, Clozapine]
inhibition of FA uptake [16]: 30–50%
inhibition of C1-BODIPY-C12 uptake [17]: intermediate levels of inhibition

Reference: paper PMC4589248 (Biochemical and biophysical research communications, 2015)
